Source: ChEMBL document CHEMBL2062474, “Discovery and preliminary SAR of bisbenzylisoquinoline alkaloids as inducers of C/EBPα” (Bioorg Med Chem, 2012)

How the values were obtained:
[1] = test system: U-937; assay: Induction of rat C/EBPalpha expression transfected in human U937 cells after 24 hrs by luciferase reporter gene assay relative to ATRA; type: functional
Summary of the method: (§1)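 Engineered U937 line (4X C/EBPα binding site driving a luciferase reporter) incubated 24 h with or without sample in 384-well plates, in triplicate, across multiple 2-fold doses. Luminescence was read after adding Britelite reagent. ATRA ran on each plate as positive control. Fold induction was normalized to ATRA induction.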

[2] = test system: U-937; assay: Induction of rat C/EBPalpha expression transfected in human U937 cells at 6.2 uM after 24 hrs by luciferase reporter gene assay relative to ATRA; type: functional
Summary of the method: (§2)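 U937 cells carry a luciferase reporter driven by a multimerized C/EBPα binding site (U937 4X C/EBPα). Cells incubated 24 h with or without test sample in 384-well plates, then luciferase read by luminescence. ATRA included on each plate as positive control, and fold induction normalized to ATRA. Multiple 2-fold doses tested in triplicate.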

[3] = test system: U-937; assay: Cytotoxicity against human U937 cells after 24 hrs by alamar blue assay; type: cell-based; conditions: U-937, 24 h
Summary of the method: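 U937 cells exposed to test sample for 24 h in 384-well format. Toxicity read by Alamar Blue fluorescence and expressed as growth relative to untreated U937 cells. Value is the concentration giving 50% growth inhibition, from multiple 2-fold doses tested in triplicate.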

[4] = Cytotoxicity against human U937 cells assessed as cell growth at 6.2 uM after 24 hrs by alamar blue assay; type: cell-based, U-937; conditions: read-out: Activity
Summary of the method: (§3)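 U937 cells incubated 24 h with test sample in multiple 2-fold doses, tested in triplicate, in 384-well format. Cell growth read by Alamar Blue fluorescence relative to untreated U937 cells. Value is growth at the concentration giving maximum C/EBPα fold induction.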

[5] = test system: U-937; assay: Induction of rat C/EBPalpha expression transfected in human U937 cells at 25 uM after 24 hrs by luciferase reporter gene assay relative to ATRA; type: functional; summary of the method: as §1
[6] = Cytotoxicity against human U937 cells assessed as cell growth at 25 uM after 24 hrs by alamar blue assay; type: cell-based, U-937; conditions: read-out: Activity
Summary of the method: (§4)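 U937 cells engineered with a multimerized C/EBPα binding site driving luciferase were incubated with compound in 384-well format, in triplicate, at multiple 2-fold doses. Toxicity was read by Alamar Blue fluorescence. Growth is expressed relative to untreated U937 cells.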

[7] = test system: U-937; assay: Induction of rat C/EBPalpha expression transfected in human U937 cells at 0.78 uM after 24 hrs by luciferase reporter gene assay relative to ATRA; type: functional; summary of the method: as §2
[8] = Cytotoxicity against human U937 cells assessed as cell growth at 0.78 uM after 24 hrs by alamar blue assay; type: cell-based, U-937; conditions: read-out: Activity; summary of the method: as §3
[9] = test system: U-937; assay: Induction of rat C/EBPalpha expression transfected in human U937 cells at 3.1 uM after 24 hrs by luciferase reporter gene assay relative to ATRA; type: functional; summary of the method: as §2
[10] = Cytotoxicity against human U937 cells assessed as cell growth at 3.1 uM after 24 hrs by alamar blue assay; type: cell-based, U-937; conditions: read-out: Activity; summary of the method: as §3
[11] = test system: U-937; assay: Induction of rat C/EBPalpha expression transfected in human U937 cells at 12 uM after 24 hrs by luciferase reporter gene assay relative to ATRA; type: functional; summary of the method: as §1
[12] = Cytotoxicity against human U937 cells assessed as cell growth at 12 uM after 24 hrs by alamar blue assay; type: cell-based, U-937; conditions: read-out: Activity; summary of the method: as §4
[13] = test system: U-937; assay: Induction of rat C/EBPalpha expression transfected in human U937 cells at 50 uM after 24 hrs by luciferase reporter gene assay relative to ATRA; type: functional; summary of the method: as §1
[14] = Cytotoxicity against human U937 cells assessed as cell growth at 50 uM after 24 hrs by alamar blue assay; type: cell-based, U-937; conditions: read-out: Activity; summary of the method: as §4
[15] = test system: U-937; assay: Induction of rat C/EBPalpha expression transfected in human U937 cells after 24 hrs by luciferase reporter gene assay relative to control; type: functional; summary of the method: as §2
[16] = test system: HL-60; assay: Induction of rat C/EBPalpha expression transfected in human HL60 cells after 24 hrs by luciferase reporter gene assay relative to control; type: functional

With COc1ccc2cc1Oc1ccc(cc1)CC1=NCCc3cc(OC)c(OC)c(c31)Oc1cc3c(cc1OC)CCN(C)[C@@H]3C2 [EPISTEPHANINE] the MED [1] was >50 µM, the “fold change (FC)” value [2] was 0.9 and the IC50 [3] was > 50 µM. For the same molecule, the viability at 24 h, 6.2 µM [4] was 99%.

For COc1cc2c(cc1Oc1ccc(OC)c3c1C[C@H]1c4c(cc(OC)c(OC)c4-3)CCN1C)C[C@H]1c3c(cc(OC)c(OC)c3-2)CCN1C, the MED [1] was >50 µM, the “fold change (FC)” value [5] was 0.9 and the IC50 [3] was > 50 µM. The viability at 24 h, 25 µM [6] was 61%.

For COc1ccc2cc1Oc1ccc(cc1)C[C@@H]1c3cc(c(OC)cc3CCN1C)Oc1c(OC)c(OC)cc3c1[C@H](C2)N(C)CC3 [ISOTETRANDRINE], the MED [1] was 12 µM, the “fold change (FC)” value [5] was 1.2 and the IC50 [3] was > 50 µM. For the same molecule, the viability at 24 h, 25 µM [6] was 69%.

With COc1ccc(C[C@H]2c3cc(OC)c(OC)c(OC)c3CC[N+]2(C)C)cc1Oc1ccc(C[C@H]2c3cc(OC)c4c(c3CCN2C)OCO4)cc1.[Cl-] [THALISTYLINE] the MED [1] was >50 µM, the “fold change (FC)” value [7] was 0.9 and the IC50 [3] was > 50 µM. It also gave a viability at 24 h, 0.78 µM [8] of 133%.

In the case of COc1ccc(C[C@H]2c3cc(OC)c(OC)c(OC)c3CC[N+]2(C)C)cc1Oc1ccc(C[C@H]2c3cc4c(c(OC)c3CC[N+]2(C)C)OCO4)cc1.[I-].[I-] [THALISTYLINE DIMETHOIODIDE], the MED [1] is reported as >50 µM, the “fold change (FC)” value [9] is reported as 0.4 and the IC50 [3] is reported as > 50 µM. The viability at 24 h, 3.1 µM [10] was 116%.

For COc1ccc(CC2c3cc(OC)c(OC)cc3CCN2C)cc1OC (stereo unspecified) [LAUDANOSINE], the MED [1] was >50 µM and the “fold change (FC)” value [5] was 0.

In the case of COc1cc2c3cc1Oc1c(O)c(OC)cc4c1[C@@H](Cc1ccc(O)c(c1)Oc1ccc(cc1)C[C@@H]3N(C)CC2)N(C)CC4 [OBAMEGINE], the MED [1] is reported as 3 µM, the “fold change (FC)” value [11] is reported as 2.6 and the IC50 [3] is reported as 25 µM. For the same molecule, the viability at 24 h, 12 µM [12] was 89%.

With COc1ccc2cc1Oc1ccc(cc1)C[C@@H]1c3c(cc(OC)c4c3Oc3cc5c(cc3O4)CCN[C@@H]5C2)CCN1C [TELOBINE] the MED [1] was 1.5 µM, the “fold change (FC)” value [9] was 1.9 and the IC50 [3] was 12 µM. For the same molecule, the viability at 24 h, 3.1 µM [10] was 82%.

With COc1cc2c3cc1Oc1cc(ccc1O)C[C@@H]1c4c(cc(OC)c(O)c4Oc4cccc(c4)C[C@H]3N(C)CC2)CCN1C [CHONDODENDRINE] the MED [1] was 12 µM, the “fold change (FC)” value [5] was 1.9 and the IC50 [3] was > 50 µM.

In the case of COc1cc2c3cc1Oc1c(OC)c(OC)cc4c1[C@@H](Cc1ccc(O)c(c1)Oc1ccc(cc1)C[C@@H]3N(C)CC2)N(C)CC4 [BERBAMINE], the MED [1] is reported as 25 µM, the “fold change (FC)” value [13] is reported as 1.2 and the IC50 [3] is reported as > 50 µM. For the same molecule, the viability at 24 h, 50 µM [14] was 70%.

With COc1ccc2cc1Oc1ccc(cc1)C[C@H]1c3cc(c(OC)cc3CCN1C)Oc1c(O)c(OC)cc3c1[C@H](C2)N(C)CC3 [FANGCHINOLINE] the MED [1] was 25 µM, the “fold change (FC)” value [13] was 2 and the IC50 [3] was > 50 µM. The viability at 24 h, 50 µM [14] was 102%.

In the case of COc1ccc2cc1Oc1ccc(cc1)C[C@H]1c3cc(c(OC)cc3CCN1C)Oc1c(OC)c(OC)cc3c1[C@H](C2)N(C)CC3 [FANCHININ], the MED [1] is reported as >50 µM, the “fold change (FC)” value [5] is reported as 0.9 and the IC50 [3] is reported as > 50 µM. The viability at 24 h, 25 µM [6] was 69%.

In the case of COc1cc2c3cc1Oc1c(OC)c(OC)cc4c1[C@H](Cc1ccc(O)c(c1)-c1cc(ccc1OC)C[C@H]3N(C)CC2)N(C)CC4 [FUNIFERINE], the MED [1] is reported as 12 µM, the fold change (FC) [13] is reported as 2.2 and the IC50 [3] is reported as > 50 µM. For the same molecule, the viability at 24 h, 50 µM [14] was 94%.

With COc1ccc2cc1Oc1ccc(cc1)C[C@H]1c3c(cc4c(c3Oc3cc5c(cc3OC)CCN(C)[C@@H]5C2)OCO4)CCN1C [CEPHARANTHINE] the MED [1] was 12 µM, the “fold change (FC)” value [11] was 1 and the IC50 [3] was > 50 µM. For the same molecule, the viability at 24 h, 12 µM [12] was 87%.

In the case of COc1ccc2cc1Oc1ccc(cc1)C[C@H]1c3c(cc(OC)c(O)c3Oc3cc4c(cc3OC)CCN(C)[C@@H]4C2)CCN1C [HOMOAROMOLINE], the MED [1] is reported as 3.1 µM, the “fold change (FC)” value [13] is reported as 1.9 and the IC50 [3] is reported as > 50 µM. The viability at 24 h, 50 µM [14] was 80%.

For COc1cc2c3c(O)c1OCc1ccc(cc1)C[C@@H]1c4c(cc(OC)c(OC)c4Oc4ccc(cc4)CC3=NCC2)CCN1C [CISSAMPAREINE], the MED [1] was >50 µM, the “fold change (FC)” value [9] was 0.5 and the IC50 [3] was > 50 µM. For the same molecule, the viability at 24 h, 3.1 µM [10] was 78%.

In the case of COc1ccc2cc1Oc1ccc(cc1)C[C@@H]1c3cc(c(OC)cc3CCN1C)Oc1c(OC)c(OC)cc3c1[C@@H](C2)N(C)CC3 [PHAEANTHINE], the MED [1] is reported as >50 µM, the “fold change (FC)” value [11] is reported as 0.75 and the IC50 [3] is reported as 50 µM. It also gave a viability at 24 h, 12 µM [12] of 104%.

In the case of COc1ccc2cc1Oc1ccc(cc1)C[C@H]1NCCc3cc(OC)c(cc31)Oc1c(O)c(OC)cc3c1CCN(C)[C@@H]3C2 [NORPANURENSINE], the MED [1] is reported as 12 µM, the “fold change (FC)” value [13] is reported as 2.5 and the IC50 [3] is reported as > 50 µM. The viability at 24 h, 50 µM [14] was 113%.

For COc1cc2c3cc1Oc1c(OC)c(OC)cc4c1[C@H](Cc1cc5c(c(c1)Oc1ccc(cc1)C[C@@H]3N(C)CC2)OCO5)N(C)CC4 [TENUIPINE], the MED [1] was 25 µM, the “fold change (FC)” value [5] was 1.4 and the IC50 [3] was > 50 µM. The viability at 24 h, 25 µM [6] was 105%.

With COc1cc2c3c4c1Oc1cc5c(cc1O4)[C@@H](Cc1ccc(O)c(c1)Oc1ccc(cc1)C[C@@H]3N(C)CC2)N(C)CC5 [TRIGILLETINE] the MED [1] was >50 µM, the “fold change (FC)” value [9] was 0.8 and the IC50 [3] was 50 µM. It also gave a viability at 24 h, 3.1 µM [10] of 108%.

In the case of COc1ccc2cc1-c1cc(ccc1O)C[C@H]1c3cc4c(cc3CCN1C)Oc1c(OC)cc3c(c1O4)[C@H](C2)N(C)CC3 [TILIACORININE], the MED [1] is reported as 12 µM, the “fold change (FC)” value [11] is reported as 1.9 and the IC50 [3] is reported as 25 µM. It also gave a viability at 24 h, 12 µM [12] of 63%.

With CC1=C(/C=C/C(C)=C/C=C/C(C)=C/C(=O)O)C(C)(C)CCC1 [TRETINOIN] the “fold change (FC)” value [15] was 2 and the “fold change (FC)” value [16] was 2.

For COC1=CC2=C3[C@H](Cc4cc5c(c(c4)Oc4ccc(cc4)C[C@H]4c6cc7c(cc6CCN4C)OC[C@@]3(O7)C1=O)OCO5)N(C)CC2 [REPANDULINE], the MED [1] was 50 µM, the “fold change (FC)” value [13] was 1.5 and the IC50 [3] was > 50 µM. For the same molecule, the viability at 24 h, 50 µM [14] was 67%.

For COc1cc2c(cc1O)[C@H]1Cc3c(cc(OC)c(OC)c3Oc3cc4c(cc3OC)CCN(C)[C@@H]4Cc3ccc(O)cc3)[C@@H](C2)N1C [HERVELINE O], the MED [1] was >50 µM, the “fold change (FC)” value [5] was 0.46 and the IC50 [3] was > 50 µM. The viability at 24 h, 25 µM [6] was 108%.
